According to ChEMBL document CHEMBL2321771, “Inhibition of Ebola Virus Infection: Identification of Niemann-Pick C1 as the Target by Optimization of a Chemical Probe” (ACS Med Chem Lett, 2013):
Activity calls are given as the source filed them. The rule behind the calls is not given here.

Legend:
[1] = biological target: T1, NPC intracellular cholesterol transporter 1 (Homo sapiens) (UniProt O15118); experiment: Binding affinity to human NPC1 expressed in LE/LY membrane of CHO cells at 25 uM by immunoblotting; format: cell membranes
T1 sequence (whole entry): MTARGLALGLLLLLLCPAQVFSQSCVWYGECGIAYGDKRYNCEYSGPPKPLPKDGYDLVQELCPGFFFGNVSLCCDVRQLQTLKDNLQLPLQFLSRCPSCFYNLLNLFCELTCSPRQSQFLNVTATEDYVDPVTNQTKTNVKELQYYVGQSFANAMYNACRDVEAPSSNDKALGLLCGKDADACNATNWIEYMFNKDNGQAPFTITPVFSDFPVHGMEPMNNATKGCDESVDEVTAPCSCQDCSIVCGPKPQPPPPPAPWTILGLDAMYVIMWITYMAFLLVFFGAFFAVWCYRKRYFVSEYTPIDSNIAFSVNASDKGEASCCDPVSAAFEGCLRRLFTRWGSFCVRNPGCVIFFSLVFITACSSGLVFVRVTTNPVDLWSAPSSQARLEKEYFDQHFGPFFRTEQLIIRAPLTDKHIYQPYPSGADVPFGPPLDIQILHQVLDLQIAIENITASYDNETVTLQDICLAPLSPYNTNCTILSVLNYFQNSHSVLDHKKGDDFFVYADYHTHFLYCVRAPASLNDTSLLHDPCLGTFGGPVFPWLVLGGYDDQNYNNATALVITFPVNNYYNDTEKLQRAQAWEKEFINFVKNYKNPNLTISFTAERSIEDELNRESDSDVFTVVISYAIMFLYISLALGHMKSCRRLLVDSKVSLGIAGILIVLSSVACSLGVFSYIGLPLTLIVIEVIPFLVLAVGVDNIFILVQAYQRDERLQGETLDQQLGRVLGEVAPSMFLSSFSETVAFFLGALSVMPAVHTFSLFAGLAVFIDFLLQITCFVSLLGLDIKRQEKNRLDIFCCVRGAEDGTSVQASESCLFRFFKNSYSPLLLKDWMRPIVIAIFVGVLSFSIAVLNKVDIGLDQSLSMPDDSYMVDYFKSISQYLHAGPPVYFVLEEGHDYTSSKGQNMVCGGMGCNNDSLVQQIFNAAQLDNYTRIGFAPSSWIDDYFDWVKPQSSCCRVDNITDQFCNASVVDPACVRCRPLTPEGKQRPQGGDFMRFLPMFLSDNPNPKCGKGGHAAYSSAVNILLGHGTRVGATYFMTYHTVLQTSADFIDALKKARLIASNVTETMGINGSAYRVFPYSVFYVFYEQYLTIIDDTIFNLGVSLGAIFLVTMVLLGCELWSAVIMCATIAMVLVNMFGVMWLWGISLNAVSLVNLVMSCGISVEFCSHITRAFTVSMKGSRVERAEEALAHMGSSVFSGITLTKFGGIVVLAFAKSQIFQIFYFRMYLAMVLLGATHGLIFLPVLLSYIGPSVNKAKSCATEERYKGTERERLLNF
Summary of the method: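 Purified late endosome/lysosome membranes came from NPC1-null CHO cells and CHO cells overexpressing human NPC1. […] Cross-linked proteins were click-labelled with Alexa Fluor 488 azide and detected by anti-Alexa 488 immunoblot. NPC1 was confirmed by anti-NPC1 immunoprecipitation and immunoblot.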

[2] = biological target: T2, NPC intracellular cholesterol transporter 1 (Mus musculus) (UniProt O35604); experiment: Inhibition of mouse NPC1 interaction to Ebola virus GP expressed in LE/LY membrane of CHO cells by immunoblotting; format: cell-based
T2 sequence (whole entry): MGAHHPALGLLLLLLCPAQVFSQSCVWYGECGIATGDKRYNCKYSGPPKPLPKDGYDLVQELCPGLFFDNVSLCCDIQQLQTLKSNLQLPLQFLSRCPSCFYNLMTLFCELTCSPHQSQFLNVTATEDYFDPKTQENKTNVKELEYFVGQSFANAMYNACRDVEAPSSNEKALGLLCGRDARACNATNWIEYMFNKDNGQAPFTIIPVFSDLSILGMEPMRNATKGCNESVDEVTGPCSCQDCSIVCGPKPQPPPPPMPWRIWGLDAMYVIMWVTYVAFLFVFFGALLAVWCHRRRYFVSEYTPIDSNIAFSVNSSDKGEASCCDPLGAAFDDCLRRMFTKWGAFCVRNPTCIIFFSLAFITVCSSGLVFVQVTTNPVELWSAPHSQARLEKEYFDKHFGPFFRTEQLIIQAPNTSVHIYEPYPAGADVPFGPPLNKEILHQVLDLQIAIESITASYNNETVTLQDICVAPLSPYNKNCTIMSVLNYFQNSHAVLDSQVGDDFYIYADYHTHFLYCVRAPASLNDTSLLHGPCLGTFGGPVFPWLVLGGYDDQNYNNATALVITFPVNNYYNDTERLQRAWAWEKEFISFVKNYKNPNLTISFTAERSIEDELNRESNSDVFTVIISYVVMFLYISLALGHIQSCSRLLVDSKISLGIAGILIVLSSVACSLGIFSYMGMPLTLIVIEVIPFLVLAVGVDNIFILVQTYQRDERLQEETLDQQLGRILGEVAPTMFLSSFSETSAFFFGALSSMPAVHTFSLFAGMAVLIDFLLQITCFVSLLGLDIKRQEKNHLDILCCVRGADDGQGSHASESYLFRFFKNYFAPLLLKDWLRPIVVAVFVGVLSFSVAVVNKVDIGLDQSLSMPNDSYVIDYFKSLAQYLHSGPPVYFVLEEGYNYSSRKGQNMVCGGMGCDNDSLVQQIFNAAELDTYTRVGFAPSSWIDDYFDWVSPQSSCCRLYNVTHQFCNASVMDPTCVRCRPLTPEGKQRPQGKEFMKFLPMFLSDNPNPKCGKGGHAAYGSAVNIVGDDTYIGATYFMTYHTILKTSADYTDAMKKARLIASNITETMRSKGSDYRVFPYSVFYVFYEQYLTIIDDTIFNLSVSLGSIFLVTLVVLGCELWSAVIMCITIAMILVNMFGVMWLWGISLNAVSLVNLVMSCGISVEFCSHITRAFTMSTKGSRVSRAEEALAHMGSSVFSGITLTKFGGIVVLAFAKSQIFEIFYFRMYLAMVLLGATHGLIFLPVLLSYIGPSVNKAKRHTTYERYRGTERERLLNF
Summary of the method: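 Late endosome/lysosome membranes from NPC1-null CHO cells, or the same cells stably expressing mouse NPC1, were immobilized on ELISA plates. They were incubated with protease-cleaved Ebola GP in the presence of test compound at specified concentrations. After washing off unbound GP, membranes were solubilized in NP40 and bound GP was detected by GP1-antibody immunoblot. Results are representative of six experiments.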

Ebolavirus = experiment: Antiviral activity against Ebola virus by cell based luciferase reporter gene assay; format: functional, Ebola virus sp.; details: Orthoebolavirus
Lassa virus = experiment: Antiviral activity against Lassa virus by cell based luciferase reporter gene assay; format: functional, organism-based; details: Mammarenavirus lassaense
[3] = test system: Vesicular stomatitis virus; experiment: Antiviral activity against Vesicular stomatitis virus by cell based luciferase reporter gene assay; format: functional, organism-based

SMILES	IC50 (Ebolavirus)	further results
C#Cc1ccc(COc2ccc(N=[N+]=[N-])cc2CN2CCN(C(=O)CNC(=O)CC34CC5CC(CC(C5)C3)C4)CC2)cc1		Activity [1]: Active; inhibition [2]: Active
COC(=O)c1ccc(COc2ccccc2CN2CCN(C(=O)CNC(=O)CC34CC5CC(CC(C5)C3)C4)CC2)cc1	0.02 µM	inhibition (Lassa virus): inactive; inhibition [3]: inactive; inhibition [2]: Active
O=C(CC12CC3CC(CC(C3)C1)C2)NCC(=O)N1CCC(Cc2ccccc2)CC1	1.3 µM	inhibition [2]: Active
N#Cc1ccc(CN2CCN(C(=O)CNC(=O)CC34CC5CC(CC(C5)C3)C4)CC2)cc1	8 µM	
O=C(NCC(=O)N1CCN(Cc2ccccc2)CC1)C1CCCCC1	27 µM	
O=C(CC12CC3CC(CC(C3)C1)C2)NCC(=O)N1CCN(Cc2ccccc2O)CC1	2.9 µM	
O=C(CC12CC3CC(CC(C3)C1)C2)NCC(=O)N1CCN(Cc2cccc(OCc3ccccc3)c2)CC1	4 µM	
O=C(CC12CC3CC(CC(C3)C1)C2)NCC(=O)N1CCN(Cc2ccc(Cl)cc2)CC1	2.5 µM	
CN(C)C(=O)c1ccc(COc2ccccc2CN2CCN(C(=O)CNC(=O)CC34CC5CC(CC(C5)C3)C4)CC2)cc1	3.3 µM	
O=C(Cc1ccc(Cl)cc1)NCC(=O)N1CCN(Cc2ccccc2)CC1	19 µM	
O=C(CC12CC3CC(CC(C3)C1)C2)NCC(=O)N1CCN(C(=O)c2ccccc2)CC1	3 µM	
N#Cc1ccc(COc2ccccc2CN2CCN(C(=O)CNC(=O)CC34CC5CC(CC(C5)C3)C4)CC2)cc1	4.4 µM	
COC(=O)c1cccc(COc2ccccc2CN2CCN(C(=O)CNC(=O)CC34CC5CC(CC(C5)C3)C4)CC2)c1	2.4 µM	
O=C(CC12CC3CC(CC(C3)C1)C2)NCC(=O)N1CCN(Cc2ccccc2OCc2ccc([N+](=O)[O-])cc2)CC1	1.7 µM	
CN(CC(=O)N1CCN(Cc2ccccc2)CC1)C(=O)CC12CC3CC(CC(C3)C1)C2	6.7 µM	
CC(OCc1ccccc1)C(NC(=O)CC12CC3CC(CC(C3)C1)C2)C(=O)N1CCN(Cc2ccccc2)CC1 (stereo unspecified)	29 µM	
N#CCC(NC(=O)CC12CC3CC(CC(C3)C1)C2)C(=O)N1CCN(Cc2ccccc2)CC1 (stereo unspecified)	22 µM	

SMILES	IC50 (Ebolavirus)	further results
N#Cc1ccccc1CN1CCN(C(=O)CNC(=O)CC23CC4CC(CC(C4)C2)C3)CC1	3.9 µM	
O=C(CC12CC3CC(CC(C3)C1)C2)NCCC(=O)N1CCN(Cc2ccccc2)CC1	17 µM	inhibition [2]: Active
O=C(CC12CC3CC(CC(C3)C1)C2)NCC(=O)N1CCN(Cc2ccccc2Br)CC1	3.4 µM	
O=C(CC1CCCCC1)NCC(=O)N1CCN(Cc2ccccc2)CC1	> 40 µM	
COc1ccc(CN2CCN(C(=O)CNC(=O)CC34CC5CC(CC(C5)C3)C4)CC2)cc1	5.4 µM	
O=C(CC12CC3CC(CC(C3)C1)C2)NCC(=O)N1CCN(Cc2ccncc2)CC1	14.5 µM	
O=C(CC12CC3CC(CC(C3)C1)C2)NCC(=O)N1CCN(Cc2ccccn2)CC1	8.5 µM	
O=C(CNC(=O)C12CC3CC(CC(C3)C1)C2)N1CCN(Cc2ccccc2)CC1	29 µM	
O=C(CC12CC3CC(CC(C3)C1)C2)NCC(=O)N1CCN(Cc2ccc(O)cc2)CC1	7 µM	
Cc1ccc(CN2CCN(C(=O)CNC(=O)CC34CC5CC(CC(C5)C3)C4)CC2)cc1	1.1 µM	
Cc1cccc(CN2CCN(C(=O)CNC(=O)CC34CC5CC(CC(C5)C3)C4)CC2)c1	1.1 µM	
O=C(CC12CC3CC(CC(C3)C1)C2)NCC(=O)N1CCN(Cc2ccccc2)CC1	1.3 µM	inhibition [2]: Active
CC(C)CC(NC(=O)CC12CC3CC(CC(C3)C1)C2)C(=O)N1CCN(Cc2ccccc2)CC1 (stereo unspecified)	29 µM	
O=C(CC12CC3CC(CC(C3)C1)C2)NCC(=O)N1CCN(Cc2cccc3ccccc23)CC1	3.4 µM	
O=C(CC12CC3CC(CC(C3)C1)C2)NCC(=O)N1CCN(Cc2ccccc2C(F)(F)F)CC1	1.8 µM	
O=C(CC12CC3CC(CC(C3)C1)C2)NCC(=O)N1CCN(Cc2ccc(C(=O)O)cc2)CC1	> 40 µM	
O=C(CC12CC3CC(CC(C3)C1)C2)NCC(=O)N1CCN(Cc2cccnc2)CC1	6.8 µM	
